Test results reported in ChEMBL document CHEMBL2057200, “Design and synthesis of potent antagonists containing rigid spirocyclic privileged structures for the CGRP receptor” (Bioorg Med Chem Lett, 2012).

Assays:
[1] = target: T1, Calcitonin gene-related peptide type 1 receptor (Homo sapiens, UniProt O60894+Q16602); experiment: Displacement of [125I]CGRP from CGRP receptor in human SK-N-MC cells; format: cell-based
Summary of the method: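 Radioligand competition binding in human neuroblastoma SK-N-MC cells, which endogenously express CGRP receptor of identical sequence to the cloned human receptor. IC50 determined from compound competition for the radioligand.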

[2] = target: T1, Calcitonin gene-related peptide type 1 receptor; experiment: Antagonist activity at CGRP receptor in human SK-N-MC cells assessed as inhibition of CGRP-stimulated formation of cyclic AMP; format: functional, cell-based
[3] = target: cytochrome P450 (isoform not stated) (Homo sapiens, UniProt P04798+P05177+P05181+P08684+P10632+P10635+P11509+P11712+P13584+P20813+P20815+P20853+P24462+P24903+P33260+P33261+P51589+P78329+P98187+Q02928+Q08477+Q16678+Q16696+Q5TCH4+Q6VVX0+Q7Z449+Q8TAV3+Q96SQ9+Q9HB55); experiment: Inhibition of cytochrome P450; format: ADME
[4] = Inhibition of CGRP-induced dilation in potassium chloride pre-contracted ex vivo migraine model of human intracranial artery rings
Cytochrome P450 3A4 = Cytochrome P450 3A4 (Homo sapiens, UniProt P08684); experiment: Inhibition of CYP3A4; format: ADME
Cytochrome P450 2C9 = Cytochrome P450 2C9 (Homo sapiens, UniProt P11712); experiment: Inhibition of recombinant CYP2C9; format: ADME
Cytochrome P450 2C19 = Cytochrome P450 2C19 (Homo sapiens, UniProt P33261); experiment: Inhibition of recombinant CYP2C19; format: ADME
Cytochrome P450 1A2 = target: T2, Cytochrome P450 1A2 (Homo sapiens, UniProt P05177); experiment: Inhibition of recombinant CYP1A2; format: ADME
T2 sequence (P05177 whole entry): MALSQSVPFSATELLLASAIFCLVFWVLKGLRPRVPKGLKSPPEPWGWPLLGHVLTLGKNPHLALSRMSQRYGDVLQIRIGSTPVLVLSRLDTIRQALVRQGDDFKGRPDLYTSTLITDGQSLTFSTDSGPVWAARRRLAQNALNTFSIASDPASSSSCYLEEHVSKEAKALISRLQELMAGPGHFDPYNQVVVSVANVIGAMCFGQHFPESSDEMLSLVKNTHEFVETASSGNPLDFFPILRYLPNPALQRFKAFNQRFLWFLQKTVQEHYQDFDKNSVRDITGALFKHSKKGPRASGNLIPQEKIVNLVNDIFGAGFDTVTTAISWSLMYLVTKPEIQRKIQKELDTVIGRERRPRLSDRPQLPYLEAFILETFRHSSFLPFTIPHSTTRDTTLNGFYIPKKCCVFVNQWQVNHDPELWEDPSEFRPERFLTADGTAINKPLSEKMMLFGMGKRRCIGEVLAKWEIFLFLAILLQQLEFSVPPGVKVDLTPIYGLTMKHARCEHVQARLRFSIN

[5] = Metabolic stability of the compound in human liver microsomes assessed as compound remaining at 3 uM after 10 mins; format: ADME, Microsome; conditions: read-out: Stability
[6] = Metabolic stability of the compound in rat liver microsomes assessed as compound remaining at 3 uM after 10 mins; format: ADME, Microsome; conditions: read-out: Stability

T1 sequence (Q16602 whole entry, one chain of several): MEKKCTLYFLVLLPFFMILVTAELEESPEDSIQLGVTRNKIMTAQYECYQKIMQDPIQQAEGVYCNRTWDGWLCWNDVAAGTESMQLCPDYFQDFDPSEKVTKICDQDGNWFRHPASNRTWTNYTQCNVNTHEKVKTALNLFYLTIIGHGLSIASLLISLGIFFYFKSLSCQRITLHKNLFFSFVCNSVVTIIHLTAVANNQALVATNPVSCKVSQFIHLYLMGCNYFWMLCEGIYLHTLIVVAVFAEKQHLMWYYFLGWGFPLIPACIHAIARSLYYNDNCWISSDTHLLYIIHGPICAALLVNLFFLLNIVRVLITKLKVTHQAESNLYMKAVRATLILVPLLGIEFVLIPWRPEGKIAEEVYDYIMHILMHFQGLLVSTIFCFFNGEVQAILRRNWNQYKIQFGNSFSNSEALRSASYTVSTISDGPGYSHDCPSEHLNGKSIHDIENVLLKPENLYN
Sequence of Cytochrome P450 3A4 (P08684 whole entry): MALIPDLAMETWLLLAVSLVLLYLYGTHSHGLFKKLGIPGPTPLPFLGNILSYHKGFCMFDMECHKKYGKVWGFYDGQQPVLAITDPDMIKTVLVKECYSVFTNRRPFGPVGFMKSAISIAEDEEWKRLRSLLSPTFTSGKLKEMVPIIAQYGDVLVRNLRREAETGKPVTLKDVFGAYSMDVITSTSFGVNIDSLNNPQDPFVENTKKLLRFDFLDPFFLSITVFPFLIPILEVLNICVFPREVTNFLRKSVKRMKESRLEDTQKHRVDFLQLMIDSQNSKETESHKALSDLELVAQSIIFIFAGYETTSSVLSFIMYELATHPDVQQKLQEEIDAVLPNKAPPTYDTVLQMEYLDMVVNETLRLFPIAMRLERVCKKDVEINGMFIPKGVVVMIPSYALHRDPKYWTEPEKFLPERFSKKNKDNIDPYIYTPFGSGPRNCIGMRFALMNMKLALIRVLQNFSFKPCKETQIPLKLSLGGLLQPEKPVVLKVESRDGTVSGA
Sequence of Cytochrome P450 2C9 (P11712 whole entry): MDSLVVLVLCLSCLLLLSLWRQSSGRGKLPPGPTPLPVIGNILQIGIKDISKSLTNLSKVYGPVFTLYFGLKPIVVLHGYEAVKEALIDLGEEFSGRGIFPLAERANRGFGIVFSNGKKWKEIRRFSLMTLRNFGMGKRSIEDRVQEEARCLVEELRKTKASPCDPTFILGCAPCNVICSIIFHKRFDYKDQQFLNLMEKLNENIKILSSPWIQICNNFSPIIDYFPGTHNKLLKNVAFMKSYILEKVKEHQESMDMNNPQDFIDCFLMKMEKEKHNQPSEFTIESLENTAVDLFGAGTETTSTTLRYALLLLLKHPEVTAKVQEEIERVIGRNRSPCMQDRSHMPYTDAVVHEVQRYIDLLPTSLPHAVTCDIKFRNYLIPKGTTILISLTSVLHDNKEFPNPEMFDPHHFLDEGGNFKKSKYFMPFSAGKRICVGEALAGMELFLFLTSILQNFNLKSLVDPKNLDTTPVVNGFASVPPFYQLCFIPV
Sequence of Cytochrome P450 2C19 (P33261 whole entry): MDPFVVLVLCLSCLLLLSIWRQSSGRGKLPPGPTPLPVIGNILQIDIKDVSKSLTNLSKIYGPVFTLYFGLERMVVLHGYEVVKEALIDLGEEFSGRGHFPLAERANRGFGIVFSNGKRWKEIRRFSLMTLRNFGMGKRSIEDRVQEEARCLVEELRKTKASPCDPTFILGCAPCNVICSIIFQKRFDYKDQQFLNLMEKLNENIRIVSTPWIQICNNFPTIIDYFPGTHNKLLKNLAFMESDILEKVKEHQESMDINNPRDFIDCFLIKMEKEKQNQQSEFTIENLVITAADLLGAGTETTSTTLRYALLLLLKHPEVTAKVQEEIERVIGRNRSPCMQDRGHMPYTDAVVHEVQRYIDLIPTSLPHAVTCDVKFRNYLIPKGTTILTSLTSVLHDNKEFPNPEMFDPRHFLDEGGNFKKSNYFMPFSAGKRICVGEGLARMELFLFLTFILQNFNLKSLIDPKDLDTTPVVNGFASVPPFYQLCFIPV

SMILES | IC50 [1] | EC50 [2] | further results
O=C(N[C@H](Cc1csc2ccccc12)C(=O)N1CCC(N2CCCCC2)CC1)N1CCC(n2c(=O)[nH]c3ccccc32)CC1 | 9 nM | – | –
O=C(N[C@H](Cc1csc2ccccc12)C(=O)N1CCC(C2CCNCC2)CC1)N1CCC(n2c(=O)[nH]c3ccccc32)CC1 | 4 nM | – | –
O=C(N[C@H](Cc1csc2ccccc12)C(=O)N1CCC(N2CCCCC2)CC1)N1CCC2(CC1)C(=O)Nc1ccccc12 | 170 nM | – | –
O=C1CC2(CCN(C(=O)N[C@H](Cc3csc4ccccc34)C(=O)N3CCC(N4CCCCC4)CC3)CC2)c2ccccc2N1 | 23 nM | 12 nM | –
O=C1Cc2ccccc2C2(CCN(C(=O)N[C@H](Cc3csc4ccccc34)C(=O)N3CCC(N4CCCCC4)CC3)CC2)N1 | 29 nM | 15 nM | –
O=C1NCC2(CCN(C(=O)N[C@H](Cc3csc4ccccc34)C(=O)N3CCC(N4CCCCC4)CC3)CC2)c2ccccc21 | 150 nM | 130 nM | –
CN1c2ccccc2C(=O)NC12CCN(C(=O)N[C@H](Cc1csc3ccccc13)C(=O)N1CCC(N3CCCCC3)CC1)CC2 | 860 nM | – | –
O=C(N[C@H](Cc1csc2ccccc12)C(=O)N1CCC(N2CCCCC2)CC1)N1CCC2(CC1)N=C(c1ccccc1)NC2=O | 20 nM | 13 nM | IC50 [3]: > 40000 nM; EC50 [4]: 63 nM; IC50 (Cytochrome P450 3A4): < 1000 nM
O=C(N[C@H](Cc1csc2ccccc12)C(=O)N1CCC(N2CCCCC2)CC1)N1CCC2(CC1)C(=O)NCN2c1ccccc1 | 330 nM | – | –
O=C(N[C@H](Cc1csc2ccccc12)C(=O)N1CCC(N2CCCCC2)CC1)N1CCC2(CC1)N=C(C1CCCCC1)NC2=O | 8500 nM | – | –
O=C(N[C@H](Cc1csc2ccccc12)C(=O)N1CCC(N2CCCCC2)CC1)N1CCC2(CC1)N=C(c1ccncc1)NC2=O | 1400 nM | – | –
O=C(N[C@H](Cc1csc2ccccc12)C(=O)N1CCC(N2CCCCC2)CC1)N1CCC2(CC1)N=C(c1cccnc1)NC2=O | 210 nM | – | –
O=C1Nc2ccccc2C2(CCN(C(=O)N[C@H](Cc3csc4ccccc34)C(=O)N3CCC(N4CCCCC4)CC3)CC2)O1 | 20 nM | 31 nM | IC50 [3]: > 40000 nM; EC50 [4]: 19 nM; IC50 (Cytochrome P450 3A4): < 1000 nM
O=C1Nc2ccccc2C2(CCN(C(=O)N[C@H](Cc3csc4ccccc34)C(=O)N3CCC(N4CCCCC4)CC3)CC2)N1 | 5 nM | 3 nM | IC50 (Cytochrome P450 2C9): > 40000 nM; IC50 (Cytochrome P450 2C19): > 40000 nM; IC50 (Cytochrome P450 1A2): > 40000 nM; EC50 [4]: 32 nM; remaining at 10 min, 3 µM [5]: 82%; IC50 (Cytochrome P450 3A4): 100 nM; remaining at 10 min, 3 µM [6]: 100%
O=C(N[C@H](Cc1csc2ccccc12)C(=O)N1CCC(N2CCCCC2)CC1)N1CCC(N2Cc3ccccc3NC2=O)CC1 | 3 nM | – | –
